The target in data set [1] is T1, NAD-dependent protein deacetylase sirtuin-3, mitochondrial (Homo sapiens, UniProt Q9NTG7).
T1 sequence (Q9NTG7 whole entry): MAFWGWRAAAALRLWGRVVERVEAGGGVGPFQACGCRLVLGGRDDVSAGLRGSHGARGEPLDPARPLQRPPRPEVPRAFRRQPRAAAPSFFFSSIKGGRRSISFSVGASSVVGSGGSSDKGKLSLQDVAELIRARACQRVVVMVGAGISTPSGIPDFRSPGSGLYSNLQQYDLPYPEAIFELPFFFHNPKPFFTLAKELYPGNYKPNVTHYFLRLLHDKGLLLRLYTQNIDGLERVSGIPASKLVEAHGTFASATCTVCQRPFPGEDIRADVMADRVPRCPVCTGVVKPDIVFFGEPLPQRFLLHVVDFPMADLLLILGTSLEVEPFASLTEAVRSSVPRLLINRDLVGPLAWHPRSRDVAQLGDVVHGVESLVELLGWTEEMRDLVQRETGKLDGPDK
Briefly: Inhibition of SIRT3 (unknown origin).

In data set [2] the target is T2, NAD-dependent protein deacetylase sirtuin-2 (Homo sapiens) (UniProt Q8IXJ6).
T2 sequence (whole entry): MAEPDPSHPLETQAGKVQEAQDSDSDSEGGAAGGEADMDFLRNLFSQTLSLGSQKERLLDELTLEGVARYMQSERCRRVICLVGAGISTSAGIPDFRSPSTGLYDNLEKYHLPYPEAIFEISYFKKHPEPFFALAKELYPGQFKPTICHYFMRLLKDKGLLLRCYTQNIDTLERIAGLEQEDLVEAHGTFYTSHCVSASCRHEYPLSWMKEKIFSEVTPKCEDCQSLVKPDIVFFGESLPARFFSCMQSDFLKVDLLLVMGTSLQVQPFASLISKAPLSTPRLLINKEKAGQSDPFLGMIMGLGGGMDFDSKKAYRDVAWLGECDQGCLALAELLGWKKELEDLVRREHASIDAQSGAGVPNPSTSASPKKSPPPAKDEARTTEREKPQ
Briefly: Inhibition of human SIRT2 at 50 uM.

In data set [3] the target is T2, NAD-dependent protein deacetylase sirtuin-2 (Homo sapiens). Briefly: Inhibition of human SIRT2 at 5 uM.
Data set [4] can be described thus: Growth inhibition of human HL7702 cells at 100 uM after 120 hrs by MTT assay. Type of data set: cell-based. Particulars: HL7702 (L02) cells, read-out: GI.
In data set [5] the test system is MCF7. Briefly: Growth inhibition of human MCF7 cells at 50 uM after 120 hrs by MTT assay. Type of data set: functional. The procedure, abridged:
(§1)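 MCF-7 cells were kept in high-glucose DMEM with 10% FBS and penicillin/streptomycin, split at 80–90% confluency and used within 10 passages. They were seeded at 3000 cells/well, grown 24 h, then exposed for 120 h at 37°C, 5% CO2 (final DMSO 1% v/v). MTT formazan was dissolved in acidified 20% SDS and read at 570 nm. Triplicates; experiments repeated at least twice.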
In general terms: Formazan colour is commonly taken as a measure of viable cells.

The target of data set [6] is T3, NAD-dependent protein deacetylase sirtuin-1 (Homo sapiens, UniProt Q96EB6).
T3 sequence (Q96EB6 whole entry): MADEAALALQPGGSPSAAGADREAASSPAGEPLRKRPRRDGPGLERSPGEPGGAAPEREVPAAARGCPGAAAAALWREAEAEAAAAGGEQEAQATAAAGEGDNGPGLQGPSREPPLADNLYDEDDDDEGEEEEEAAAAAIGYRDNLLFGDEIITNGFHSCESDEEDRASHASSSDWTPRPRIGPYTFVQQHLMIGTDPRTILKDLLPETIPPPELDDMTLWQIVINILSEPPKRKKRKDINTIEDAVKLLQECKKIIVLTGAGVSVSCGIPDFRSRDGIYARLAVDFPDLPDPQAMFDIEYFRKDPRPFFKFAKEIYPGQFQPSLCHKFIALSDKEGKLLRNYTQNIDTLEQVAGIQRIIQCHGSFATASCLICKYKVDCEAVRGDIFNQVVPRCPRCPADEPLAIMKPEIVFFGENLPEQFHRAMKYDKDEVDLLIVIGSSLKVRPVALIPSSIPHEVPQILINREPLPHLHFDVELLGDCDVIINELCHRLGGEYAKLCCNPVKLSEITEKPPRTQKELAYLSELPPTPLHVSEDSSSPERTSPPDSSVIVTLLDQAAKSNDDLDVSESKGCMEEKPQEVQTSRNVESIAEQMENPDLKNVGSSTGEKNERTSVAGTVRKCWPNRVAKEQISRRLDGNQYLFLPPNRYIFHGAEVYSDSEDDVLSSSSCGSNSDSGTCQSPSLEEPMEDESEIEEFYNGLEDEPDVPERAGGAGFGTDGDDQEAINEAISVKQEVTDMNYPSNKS
Briefly: Inhibition of SIRT1 (unknown origin).

The subject of data set [7] is MCF7. Briefly: Growth inhibition of human MCF7 cells after 120 hrs by MTT assay. Type of data set: functional, cell-based. The method, boiled down:
as §1

This note sets out measurements from ChEMBL document CHEMBL4020726, “Discovery of 2-((4,6-dimethylpyrimidin-2-yl)thio)-N-phenylacetamide derivatives as new potent and selective human sirtuin 2 inhibitors” (Eur J Med Chem, 2017).

The source made the active and inactive calls. The rule behind the calls is not given here.

As for `O=C(Nc1ccccc1-c1cn2c(CN3CCNCC3)csc2n1)c1cnc2ccccc2n1`, the IC50 (in general, the concentration at which inhibition is half-maximal) in data set [1] was determined as 0.85 µM.
Consider `Cc1cc(C)nc(SCC(=O)Nc2ccc(C(O)c3ccccc3)cc2)n1` (centres undefined), for which the inhibition in data set [2] was found to be 75%; in data set [3] it was 26%.
For `Cc1cc(C)nc(SCC(=O)Nc2ccc(Nc3ccccc3)cc2)n1` the same measures were 72% and 19%.
In the case of `Cc1cc(C)nc(SCC(=O)Nc2cccc(NCc3ccccc3)c2)n1`, the inhibition in data set [2] stood at 95%; in data set [3], 64%.
Turning to `CC(=O)Nc1cccc(OCc2cccc(NC(=O)CSc3nc(C)cc(C)n3)c2)c1`, the inhibition came out at 99% in data set [2] and 68% in data set [3].
For `Cc1cc(C)nc(SCC(=O)Nc2cccc(COc3ccc(NS(=O)(=O)C4CC4)cc3)c2)n1` the same measures were 95% and 67%.
In the case of `CC(=O)Nc1ccc(OCc2cccc(NC(=O)CSc3nc(C)cc(C)n3)c2)cc1`, the results for the inhibition in data set [2] and in data set [3] were 92% and 62%, respectively.
For `Cc1cc(C)nc(SCC(=O)Nc2ccc(Oc3ccccc3)cc2)n1` the same measures were 78% and 42%.
On the same counts, the results for `Cc1cc(C)nc(SCC(=O)Nc2ccc(C(=O)c3ccccc3)cc2)n1` are 74% and 22%.
With `Cc1cc(C)nc(SCC(=O)Nc2ccc(COc3ccccc3)cc2)n1`, the inhibition in data set [2] amounted to 24%; in data set [3], 1%. Moreover, the inhibition at 120 h, 100 µM in data set [4] came to 6%. For the same compound, the “growth inhibition (GI)” value with MCF7 [5] is “inactive”.
Consider `Cc1cc(C)nc(SCC(=O)Nc2cccc(Oc3ccccc3)c2)n1`, for which the values for the inhibition in data set [2] and in data set [3] were 92% and 49%, respectively.
For `Cc1cc(C)nc(SCC(=O)Nc2cccc(COc3ccc4ccccc4c3)c2)n1` the same measures were 84% and 59%.
On the same counts, the results for `Cc1cc(C)nc(SCC(=O)Nc2ccc(NCc3ccncc3)cc2)n1` are 43% and 10%.
`Cc1cc(C)nc(SCC(=O)Nc2ccc(CNc3ccccc3)cc2)n1`: the inhibition in data set [2] was determined as 72%; in data set [3] it was 20%.
On to `Cc1cc(C)nc(SCC(=O)Nc2cccc(C(=O)c3ccccc3)c2)n1`, for which the inhibition is 89% in data set [2] and 40% in data set [3].
For `Cc1cc(C)nc(SCC(=O)Nc2cccc(CNc3ccccc3)c2)n1` the same measures were 90% and 49%.
On the same counts, the results for `Cc1cc(C)nc(SCC(=O)Nc2cccc(COc3ccc(NS(=O)(=O)c4ccccc4)cc3)c2)n1` are 87% and 73%.
For `Cc1cc(C)nc(SCC(=O)Nc2cccc(Nc3ccccc3)c2)n1` the same measures were 95% and 61%.
As to `Cc1cc(C)nc(SCC(=O)Nc2cccc(COc3ccccc3)c2)n1`, the inhibition stood at 96% in data set [2] and 71% in data set [3].
On the same counts, the results for `Cc1cc(C)nc(SCC(=O)Nc2cccc(OCc3ccccc3)c2)n1` are 92% and 59%.
On the same counts, the results for `Cc1cc(C)nc(SCC(=O)Nc2ccc(Cc3ccccc3)cc2)n1` are 74% and 70%.
For `Cc1cc(C)nc(SCC(=O)Nc2cccc(COc3cccc4cccnc34)c2)n1` the same measures were 73% and 41%.
Regarding `Cc1cc(C)nc(SCC(=O)Nc2ccc(NCc3ccco3)cc2)n1`, the inhibition in data set [2] came to 58%; in data set [3], 17%.
On the same counts, the results for `Cc1cc(C)nc(SCC(=O)Nc2ccc(NCc3cccs3)cc2)n1` are 70% and 15%.
Take `Cc1cc(C)nc(SCC(=O)Nc2ccc(NCc3ccccc3)cc2)n1`: the inhibition in data set [2] was determined as 55%; in data set [3], 9%.
Consider `Cc1cc(C)nc(SCC(=O)Nc2cccc(NCc3cccs3)c2)n1`, for which the inhibition in data set [2] stood at 93%; in data set [3], 60%.
With `Cc1cc(C)nc(SCC(=O)Nc2ccc(OCc3ccccc3)cc2)n1`, the inhibition in data set [2] was 62%; in data set [3] it was 40%.
For `Cc1cc(C)nc(SCC(=O)Nc2cccc(C(O)c3ccccc3)c2)n1` (centres undefined) the same measures were 78% and 18%.
For `Cc1cc(C)nc(SCC(=O)Nc2cccc(COc3ccc4[nH]ncc4c3)c2)n1` the same measures were 91% and 57%.
Regarding `Cc1cc(C)nc(SCC(=O)Nc2cccc(COc3ccc(NC(=O)c4cccs4)cc3)c2)n1`, the IC50 in data set [1] and in data set [6] was more than 300 µM throughout. In addition, the inhibition at 120 h, 100 µM in data set [4] amounted to 3%. For the same compound, in the data set on MCF7 [5] (MCF7, 120 h, read-out: GI), the inhibition of growth at 50 µM was more than 50%. The “growth inhibition (GI)” value in the data set with MCF7 [7] was “Dose-dependent effect”.
Consider `Cc1cc(C)nc(SCC(=O)Nc2cccc(Cc3ccccc3)c2)n1`, for which the inhibition in data set [2] turned out to be 96%; in data set [3], 73%.
On the same counts, the results for `Cc1cc(C)nc([S+]([O-])CC(=O)Nc2ccc(Oc3ccccc3)cc2)n1` (centres undefined) are 79% and 34%.
On the same counts, the results for `Cc1ccc(C(=O)Nc2ccc(S(=O)(=O)O)c3cc(S(=O)(=O)O)cc(S(=O)(=O)O)c23)cc1NC(=O)c1cccc(NC(=O)Nc2cccc(C(=O)Nc3cc(C(=O)Nc4ccc(S(=O)(=O)O)c5cc(S(=O)(=O)O)cc(S(=O)(=O)O)c45)ccc3C)c2)c1` are 73% and 31%.
As for `Cc1cc(C)nc(S(=O)(=O)CC(=O)Nc2ccc(Oc3ccccc3)cc2)n1`, the inhibition was 21% in data set [2] and -2% in data set [3].
Turning to `Cc1cc(C)nc(SCC(=O)Nc2cccc(COc3cccc4ccccc34)c2)n1`, the inhibition came to 79% in data set [2] and 42% in data set [3].
